The IC50 is the concentration that gives 50% inhibition. A high value points to lower potency. By Inhibition is commonly meant how much of the control response was suppressed. Low values mean a weak effect, high ones a strong effect.

SMILES strings stand for the structures. Where “and” joins values, the source holds several entries; their conditions need not be identical. Identical values can stand only once. Positions of bridges follow the written chain, without caps; N, C: chain ends. Non-standard residues stand in square brackets, D forms with d. Residues, ends and D or L forms follow the SMILES beside them. NMePhe(4-CH2NHiPr) = CN[C@@H](Cc1ccc(CNC(C)C)cc1)C(=O)O; Phe(4-CH2NHiPr) = CC(C)NCc1ccc(C[C@H](N)C(=O)O)cc1 Some results are limits rather than exact numbers.

The source of these data is ChEMBL document CHEMBL1145176, “Somatostatin receptor 1 selective analogues: 2. N(alpha)-Methylated scan” (J Med Chem, 2005).

Experiment [1] concerns the target Somatostatin receptor type 1 (Homo sapiens, UniProt P30872). Nature of the experiment: Inhibition of [Leu8,D-Trp22,125I-Tyr25]SRIF-28 binding to human somatostatin receptor type 1.
The target of experiment [2] is Somatostatin receptor type 2 (Homo sapiens, UniProt P30874). Nature of the experiment: Inhibition of [Leu8,D-Trp22,125I-Tyr25]SRIF-28 binding to human somatostatin receptor type 2.
Somatostatin receptor type 2, sequence (P30874 whole entry): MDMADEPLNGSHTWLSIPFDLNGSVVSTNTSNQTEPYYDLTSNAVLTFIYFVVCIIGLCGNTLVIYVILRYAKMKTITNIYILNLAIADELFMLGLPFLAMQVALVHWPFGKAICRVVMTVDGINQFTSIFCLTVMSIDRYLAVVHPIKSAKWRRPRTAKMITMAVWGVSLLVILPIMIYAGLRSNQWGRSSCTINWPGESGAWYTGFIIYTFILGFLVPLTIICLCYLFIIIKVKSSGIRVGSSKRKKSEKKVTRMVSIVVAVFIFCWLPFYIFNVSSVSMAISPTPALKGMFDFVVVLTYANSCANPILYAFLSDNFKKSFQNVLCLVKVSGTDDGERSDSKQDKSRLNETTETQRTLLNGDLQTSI
Experiment [3] addresses Somatostatin receptor type 3 (Homo sapiens, UniProt P32745). The experiment can be described thus: Inhibition of [Leu8,D-Trp22,125I-Tyr25]SRIF-28 binding to human somatostatin receptor type 3.
Experiment [4] has as its target Somatostatin receptor type 4 (Homo sapiens, UniProt P31391). Nature of the experiment: Inhibition of [Leu8,D-Trp22,125I-Tyr25]SRIF-28 binding to human somatostatin receptor type 4.
The target in experiment [5] is Somatostatin receptor type 5 (Homo sapiens, UniProt P35346). Nature of the experiment: Inhibition of [Leu8,D-Trp22,125I-Tyr25]SRIF-28 binding to human somatostatin receptor type 5.
Somatostatin receptor type 5, sequence (P35346 whole entry): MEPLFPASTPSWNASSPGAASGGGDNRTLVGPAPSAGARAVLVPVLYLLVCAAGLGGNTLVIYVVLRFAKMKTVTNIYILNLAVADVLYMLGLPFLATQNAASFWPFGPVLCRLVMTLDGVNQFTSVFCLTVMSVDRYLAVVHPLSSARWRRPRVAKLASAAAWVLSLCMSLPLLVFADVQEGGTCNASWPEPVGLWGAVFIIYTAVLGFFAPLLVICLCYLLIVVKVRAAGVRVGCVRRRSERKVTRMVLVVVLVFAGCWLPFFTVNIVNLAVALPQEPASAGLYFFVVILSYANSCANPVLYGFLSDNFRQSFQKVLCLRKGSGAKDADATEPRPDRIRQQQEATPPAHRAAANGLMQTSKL
A further experiment deals with CHO-K1. The experiment can be described thus: Inhibition of forskolin-stimulated cAMP accumulation in CCL39 cells. Type of experiment: functional, Cricetulus griseus. Put shortly:
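CCL39 cells stably expressing human sst1 were seeded at 2 × 10^4 cells/well on poly-D-lysine plates and grown 24 h. Cells were preincubated 30 min at 37 °C with 0.5 mM IBMX, then exposed 30 min at 37 °C to IBMX ± 7.5 µM forskolin plus graded compound concentrations. Lysate cAMP was read by scintillation proximity assay and expressed as % forskolin-stimulated level. EC50 came from three independent experiments in triplicate, with SRIF-28 as positive control.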
In general terms: Cyclic AMP is a second messenger, typically raised through Gs and lowered through Gi signalling.

Somatostatin receptor type 4, sequence (P31391 whole entry): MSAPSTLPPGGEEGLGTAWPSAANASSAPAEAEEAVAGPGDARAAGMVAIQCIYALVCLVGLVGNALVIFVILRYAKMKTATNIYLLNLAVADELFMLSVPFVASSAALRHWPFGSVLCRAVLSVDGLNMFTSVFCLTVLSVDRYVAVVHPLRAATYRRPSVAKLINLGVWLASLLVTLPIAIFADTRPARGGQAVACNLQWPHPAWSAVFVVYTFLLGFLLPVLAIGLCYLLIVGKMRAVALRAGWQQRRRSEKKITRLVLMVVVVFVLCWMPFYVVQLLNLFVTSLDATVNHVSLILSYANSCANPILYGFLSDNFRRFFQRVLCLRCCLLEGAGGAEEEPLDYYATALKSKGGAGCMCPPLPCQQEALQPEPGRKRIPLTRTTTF
Somatostatin receptor type 1, sequence (P30872 whole entry): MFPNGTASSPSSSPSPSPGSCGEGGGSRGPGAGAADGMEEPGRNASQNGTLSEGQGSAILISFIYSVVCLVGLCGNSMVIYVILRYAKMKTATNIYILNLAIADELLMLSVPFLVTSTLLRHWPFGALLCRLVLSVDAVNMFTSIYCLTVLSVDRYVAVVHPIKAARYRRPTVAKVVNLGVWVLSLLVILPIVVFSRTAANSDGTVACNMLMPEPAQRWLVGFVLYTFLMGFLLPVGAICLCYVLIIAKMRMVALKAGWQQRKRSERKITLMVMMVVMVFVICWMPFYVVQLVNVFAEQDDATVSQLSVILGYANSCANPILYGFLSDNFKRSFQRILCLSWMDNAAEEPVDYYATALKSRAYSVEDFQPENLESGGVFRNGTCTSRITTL
Somatostatin receptor type 3, sequence (P32745 whole entry): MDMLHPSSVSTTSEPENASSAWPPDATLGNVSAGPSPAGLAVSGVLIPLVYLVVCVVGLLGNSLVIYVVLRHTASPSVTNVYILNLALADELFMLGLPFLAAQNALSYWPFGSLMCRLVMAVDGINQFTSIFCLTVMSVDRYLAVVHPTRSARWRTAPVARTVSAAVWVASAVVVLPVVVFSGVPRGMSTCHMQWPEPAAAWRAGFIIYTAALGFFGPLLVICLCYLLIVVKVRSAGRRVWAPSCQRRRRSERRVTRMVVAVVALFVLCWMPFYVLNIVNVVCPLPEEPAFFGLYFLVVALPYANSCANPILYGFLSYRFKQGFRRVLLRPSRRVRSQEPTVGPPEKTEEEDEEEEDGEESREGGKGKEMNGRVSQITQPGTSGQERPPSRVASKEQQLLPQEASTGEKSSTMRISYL

`CC(C)NCc1ccc(C[C@@H]2NC(=O)[C@@H](Cc3ccc4ccccc4c3)NC(=O)[C@H](Cc3ccccc3)NC(=O)[C@H](Cc3ccccc3)NC(=O)[C@H](CCCCN)NC(=O)[C@@H](N)CSSC[C@@H](C(=O)O)NC(=O)[C@H](CO)N(C)C(=O)[C@H]([C@@H](C)O)NC(=O)[C@H](Cc3ccccc3)NC(=O)[C@H]([C@@H](C)O)NC2=O)cc1`: the IC50 in experiment [1] was 71 nM; in experiment [2] it was over 1000 nM; in experiment [3], over 1000 nM; in experiment [4], over 1000 nM; in experiment [5], over 1000 nM.

Take `CN[C@H]1CSSC[C@@H](C(=O)O)NC(=O)[C@H](CO)NC(=O)[C@H]([C@@H](C)O)NC(=O)[C@H](Cc2ccccc2)NC(=O)[C@H]([C@@H](C)O)NC(=O)[C@H](Cc2ccc(CNC(C)C)cc2)NC(=O)[C@@H](Cc2c[nH]c3ccccc23)NC(=O)[C@H](Cc2ccccc2)NC(=O)[C@H](Cc2ccccc2)NC(=O)[C@H](CCCCN)NC1=O`: the IC50 in experiment [1] was 14 nM; in experiment [2] it was over 1000 nM; in experiment [3], over 1000 nM; in experiment [4], over 1000 nM; in experiment [5] it was over 1000 nM.

Consider `CC(C)NCc1ccc(C[C@@H]2NC(=O)[C@@H](Cc3c[nH]c4ccccc34)NC(=O)[C@H](Cc3ccccc3)NC(=O)[C@H](Cc3ccccc3)NC(=O)[C@H](CCCCN)NC(=O)[C@@H](N)CSSC[C@@H](C(=O)O)NC(=O)[C@H](CO)NC(=O)[C@H]([C@@H](C)O)N(C)C(=O)[C@H](Cc3ccccc3)NC(=O)[C@H]([C@@H](C)O)NC2=O)cc1`, for which the IC50 was 75 nM in experiment [1]; over 1000 nM in experiment [2]; over 1000 nM in experiment [3]; over 1000 nM in experiment [4]; over 1000 nM in experiment [5].

For the molecule `CC(C)NCc1ccc(C[C@@H]2NC(=O)[C@@H](Cc3ccc4ccccc4c3)NC(=O)[C@H](Cc3ccccc3)NC(=O)[C@H](Cc3ccccc3)NC(=O)[C@H](CCCCN)N(C)C(=O)[C@@H](N)CSSC[C@@H](C(=O)O)NC(=O)[C@H](CO)NC(=O)[C@H]([C@@H](C)O)NC(=O)[C@H](Cc3ccccc3)NC(=O)[C@H]([C@@H](C)O)NC2=O)cc1`, the IC50 in experiment [1] is 535 nM; in experiment [2] it was over 1000 nM; in experiment [3], over 1000 nM; in experiment [4] it was over 1000 nM; in experiment [5], over 1000 nM.

On to `CC(C)NCc1ccc(C[C@@H]2NC(=O)[C@@H](Cc3ccc4ccccc4c3)N(C)C(=O)[C@H](Cc3ccccc3)NC(=O)[C@H](Cc3ccccc3)NC(=O)[C@H](CCCCN)NC(=O)[C@@H](N)CSSC[C@@H](C(=O)O)NC(=O)[C@H](CO)NC(=O)[C@H]([C@@H](C)O)NC(=O)[C@H](Cc3ccccc3)NC(=O)[C@H]([C@@H](C)O)NC2=O)cc1`, for which the IC50 in experiment [1] is 325 nM; in experiment [2], over 1000 nM; in experiment [3], over 1000 nM; in experiment [4] it was over 1000 nM; in experiment [5] it was over 1000 nM.

With `CC(C)NCc1ccc(C[C@@H]2NC(=O)[C@@H](Cc3ccc4ccccc4c3)NC(=O)[C@H](Cc3ccccc3)NC(=O)[C@H](Cc3ccccc3)NC(=O)[C@H](CCCCN)NC(=O)[C@@H](N)CSSC[C@@H](C(=O)O)NC(=O)[C@H](CO)NC(=O)[C@H]([C@@H](C)O)NC(=O)[C@H](Cc3ccccc3)N(C)C(=O)[C@H]([C@@H](C)O)NC2=O)cc1`, the IC50 in experiment [1] was 583 nM; in experiment [2], over 1000 nM; in experiment [3], over 1000 nM; in experiment [4], over 1000 nM; in experiment [5], over 1000 nM.

As to `CC(C)NCc1ccc(C[C@@H]2NC(=O)[C@H](N(C)C(=O)c3ccc4ccccc4c3)NC(=O)[C@H](Cc3ccccc3)NC(=O)[C@H](Cc3ccccc3)NC(=O)[C@H](CCCCN)NC(=O)[C@@H](N)CSSC[C@@H](C(=O)O)NC(=O)[C@H](CO)NC(=O)[C@H]([C@@H](C)O)NC(=O)[C@H](Cc3ccc(O)cc3)NC(=O)[C@H]([C@@H](C)O)NC2=O)cc1`, the IC50 was 3.3 nM in experiment [1]; over 1000 nM in experiment [2]; over 1000 nM in experiment [3]; 562 nM in experiment [4]; over 1000 nM in experiment [5].

As to `CC(C)NCc1ccc(C[C@@H]2NC(=O)[C@@H](Cc3ccc4ccccc4c3)NC(=O)[C@H](Cc3ccccc3)NC(=O)[C@H](Cc3ccccc3)NC(=O)[C@H](CCCCN)NC(=O)[C@@H](N)CSSC[C@@H](C(=O)O)NC(=O)[C@H](CO)NC(=O)[C@H]([C@@H](C)O)NC(=O)[C@H](Cc3ccccc3)NC(=O)[C@H]([C@@H](C)O)N(C)C2=O)cc1`, the IC50 in experiment [1], in experiment [2], in experiment [3], in experiment [4] and in experiment [5] was over 1000 nM in each case.

As to `CC(C)NCc1ccc(C[C@@H]2NC(=O)[C@@H](Cc3ccc4ccccc4c3)NC(=O)[C@H](Cc3ccccc3)NC(=O)[C@H](Cc3ccccc3)NC(=O)[C@H](CCCCN)NC(=O)[C@@H](N)CSSC[C@@H](C(=O)O)NC(=O)[C@H](CO)NC(=O)[C@H]([C@@H](C)O)N(C)C(=O)[C@H](Cc3ccccc3)NC(=O)[C@H]([C@@H](C)O)NC2=O)cc1`, the IC50 in experiment [1] is 176 nM; in experiment [2] it was over 1000 nM; in experiment [3], over 1000 nM; in experiment [4], 417 nM; in experiment [5], over 1000 nM.

Turning to `CC(C)NCc1ccc(C[C@@H]2NC(=O)[C@@H](Cc3ccc4ccccc4c3)NC(=O)[C@H](Cc3ccccc3)NC(=O)[C@H](Cc3ccccc3)NC(=O)[C@H](CCCCN)NC(=O)[C@@H](N)CSSC[C@@H](C(=O)O)N(C)C(=O)[C@H](CO)NC(=O)[C@H]([C@@H](C)O)NC(=O)[C@H](Cc3ccccc3)NC(=O)[C@H]([C@@H](C)O)NC2=O)cc1`, the half-inhibitory concentration (IC50) is 260 nM in experiment [1]; over 1000 nM in experiment [2]; over 1000 nM in experiment [3]; over 1000 nM in experiment [4]; over 1000 nM in experiment [5].

Turning to `CC(C)NCc1ccc(C[C@@H]2NC(=O)[C@@H](Cc3ccc4ccccc4c3)NC(=O)[C@H](Cc3ccccc3)N(C)C(=O)[C@H](Cc3ccccc3)NC(=O)[C@H](CCCCN)NC(=O)[C@@H](N)CSSC[C@@H](C(=O)O)NC(=O)[C@H](CO)NC(=O)[C@H]([C@@H](C)O)NC(=O)[C@H](Cc3ccccc3)NC(=O)[C@H]([C@@H](C)O)NC2=O)cc1`, the IC50 in experiment [1], in experiment [2], in experiment [3], in experiment [4] and in experiment [5] was over 1000 nM in each case.

For `CC(C)NCc1ccc(C[C@@H]2NC(=O)[C@H](N(C)C(=O)c3ccc4ccccc4c3)NC(=O)[C@H](Cc3ccccc3)NC(=O)[C@H](Cc3ccccc3)NC(=O)[C@H](CCCCN)NC(=O)[C@@H](N)CSSC[C@@H](C(=O)O)NC(=O)[C@H](CO)NC(=O)[C@H]([C@@H](C)O)NC(=O)[C@H](Cc3ccc(O)c(I)c3)NC(=O)[C@H]([C@@H](C)O)NC2=O)cc1`, the IC50 is 6.7 nM in experiment [1]; over 1000 nM in experiment [2]; 536 nM in experiment [3]; 435 nM in experiment [4]; over 1000 nM in experiment [5].

As to `CSCC[C@H](NC(=O)[C@H](C)NC(=O)[C@@H]1CCCN1C(=O)[C@H](CC(N)=O)NC(=O)[C@H](CO)NC(=O)[C@H](CC(N)=O)NC(=O)[C@H](C)NC(=O)[C@@H](N)CO)C(=O)N[C@@H](C)C(=O)N1CCC[C@H]1C(=O)N[C@@H](CCCNC(=N)N)C(=O)N[C@@H](CCC(=O)O)C(=O)N[C@@H](CCCNC(=N)N)C(=O)N[C@@H](CCCCN)C(=O)N[C@@H](C)C(=O)NCC(=O)N[C@H]1CSSC[C@@H](C(=O)O)NC(=O)[C@H](CO)NC(=O)[C@H]([C@@H](C)O)NC(=O)[C@H](Cc2ccccc2)NC(=O)[C@H]([C@@H](C)O)NC(=O)[C@H](CCCCN)NC(=O)[C@H](Cc2c[nH]c3ccccc23)NC(=O)[C@H](Cc2ccccc2)NC(=O)[C@H](Cc2ccccc2)NC(=O)[C@H](CC(N)=O)NC(=O)[C@H](CCCCN)NC1=O`, in the experiment with CHO-K1, the Inhibition was >81% and >49%.

`CC(C)NCc1ccc(C[C@@H]2NC(=O)[C@@H](Cc3ccc4ccccc4c3)NC(=O)[C@H](Cc3ccccc3)NC(=O)[C@H](Cc3ccccc3)N(C)C(=O)[C@H](CCCCN)NC(=O)[C@@H](N)CSSC[C@@H](C(=O)O)NC(=O)[C@H](CO)NC(=O)[C@H]([C@@H](C)O)NC(=O)[C@H](Cc3ccccc3)NC(=O)[C@H]([C@@H](C)O)NC2=O)cc1`: the IC50 in experiment [1], in experiment [2], in experiment [3], in experiment [4] and in experiment [5] was over 1000 nM in each case.

Turning to `CC(C)NCc1ccc(C[C@@H]2NC(=O)[C@H](Cc3c[nH]c4ccccc34)NC(=O)[C@H](Cc3ccccc3)NC(=O)[C@H](Cc3ccccc3)NC(=O)[C@H](CCCCN)NC(=O)[C@@H](N)CSSC[C@@H](C(=O)O)NC(=O)[C@H](CO)NC(=O)[C@H]([C@@H](C)O)NC(=O)[C@H](Cc3ccc(O)cc3)NC(=O)[C@H]([C@@H](C)O)NC2=O)cc1` (H-CKFFW[Phe(4-CH2NHiPr)]TYTSC-OH; disulfide 1-11), the IC50 is 15 nM in experiment [1]; over 1000 nM in experiment [2]; over 1000 nM in experiment [3]; 384 nM in experiment [4]; over 1000 nM in experiment [5].

In the case of `CC(C)NCc1ccc(C[C@H]2C(=O)N[C@@H]([C@@H](C)O)C(=O)N[C@@H](Cc3ccccc3)C(=O)N[C@@H]([C@@H](C)O)C(=O)N[C@@H](CO)C(=O)N[C@H](C(=O)O)CSSC[C@H](N)C(=O)N[C@@H](CCCCN)C(=O)N[C@@H](Cc3ccccc3)C(=O)N[C@@H](Cc3ccccc3)C(=O)N[C@H](Cc3c[nH]c4ccccc34)C(=O)N2C)cc1` (H-CKFF[dW][NMePhe(4-CH2NHiPr)]TFTSC-OH; disulfide 1-11), the IC50 in experiment [1] was 10 nM; in experiment [2] it was over 1000 nM; in experiment [3], 1030 nM; in experiment [4] it was 226 nM; in experiment [5], over 1000 nM.
